Shown are actives, neighbours in structure and some others; about 1.8% of the full set was active somewhere.
CHRM4 antagonist: CHRM4 antagonism in calcium assay; CHO-hM4 cells, ACh EC80, Fluo-8 calcium fluorescence; inhibition, % at 3 µM; 360,000 tested, 0.73% active;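 active means inhibition above its plate's cutoff, the mean inhibition of sample wells plus 3 SD, cut at about 27% in these data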
CHRM5 agonist: agonists of human muscarinic M5 receptor (CHRM5); activation, % at 3 µM; 360,000 tested, 0.19% active; CHO-K1 hM5 cells, Fluo-8 calcium fluorescence; 0% DMSO wells, 100% maximal acetylcholine response; AID 624037;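 active means activation above the run's mean over test compounds plus 3 SD, cut at about 23% in these data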;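 further: signal is peak over basal fluorescence ratio across the kinetic read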
Target sequence (P08912 whole entry, looked up): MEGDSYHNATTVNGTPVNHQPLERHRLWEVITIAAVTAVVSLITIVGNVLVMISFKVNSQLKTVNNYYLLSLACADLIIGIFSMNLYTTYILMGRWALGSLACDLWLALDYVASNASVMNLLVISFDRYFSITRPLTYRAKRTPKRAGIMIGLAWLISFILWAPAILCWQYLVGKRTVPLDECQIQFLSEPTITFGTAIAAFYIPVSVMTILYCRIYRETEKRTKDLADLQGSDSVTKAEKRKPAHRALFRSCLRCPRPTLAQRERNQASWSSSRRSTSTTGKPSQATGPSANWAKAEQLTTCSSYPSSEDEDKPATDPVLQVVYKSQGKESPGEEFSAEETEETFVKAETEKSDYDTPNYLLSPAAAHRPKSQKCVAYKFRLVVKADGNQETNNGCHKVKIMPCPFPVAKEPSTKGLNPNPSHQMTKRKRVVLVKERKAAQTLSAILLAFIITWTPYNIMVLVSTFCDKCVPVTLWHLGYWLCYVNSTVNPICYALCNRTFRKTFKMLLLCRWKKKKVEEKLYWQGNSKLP
CHRM5 PAM: CHRM5 positive allosteric modulation | 360,000 tested, 0.3% active | AID 624038 | activation, % at 3 µM | P08912 | CHO-K1 hM5, Fluo-8 calcium, ACh EC20 PAM; 0% = ACh EC20, 100% = ACh EC100;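 active means activation above the run cutoff, the mean activation of all test compounds plus 3 SD, cut at about 18% in these data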
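System – CHO-K1 hM5 cells · Compound – 3 µM, single dose · Incubation – compound preincubation 140 s before EC20 acetylcholine addition · Technique – Fluo-8 calcium fluorescence · Measure – Max/basal fluorescence ratio as % of EC20–EC100 ACh window · Benchmarks – low control EC20 acetylcholine (0%), high control EC100 acetylcholine (100%) · Replication – singlicate, one well per test compound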
CHRM4 agonist: CHRM4 agonism in calcium assay | P08173 | CHO-K1 hM4/Gqi5, Fluo-8 calcium fluorescence; vehicle 0%, full acetylcholine response 100% | activation, % at 3 µM | 360,000 tested, 0.14% active | AID 624127;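 active means activation above the run mean over all test wells plus 3 SD, cut at about 32% in these data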;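 further: peak over basal fluorescence ratio per well then scaled between controls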
M4 PAM: potentiates acetylcholine response at human M4 receptor | 360,000 tested, 0.4% active | AID 624126 | activation, % at 3 µM | CHO-K1 hM4/Gqi5, Fluo-8 calcium fluorescence, ACh EC20; 0% = ACh EC20, 100% = maximal ACh | P08173;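 active means activation above its plate's cutoff, the mean activation of sample wells plus 3 SD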
M5 antag: blocks acetylcholine activation of human M5 receptor | AID 624040 | CHO-hM5 cells, Fluo-8 calcium fluorescence, ACh EC80 | P08912 | inhibition, % at 3 µM | 360,000 tested, 0.59% active;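 active means inhibition above a per-plate cutoff, the mean of that plate's test compounds plus 3 SD, cut at about 27% in these data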
A number is an active result; i = inactive; ! = not confirmed by another sample.

SMILES | CHRM4 antagonist | CHRM5 agonist | CHRM5 PAM | CHRM4 agonist | M4 PAM | M5 antag
CC(C)(O)/C=C/C(=O)C(C)(O)C1C(O)CC2(C)C3CC=C4C(C=C(O)C(=O)C4(C)C)C3(C)C(=O)CC12C (stereo unspecified) | i | i | 19.4 | i | i | i
CCOC(=O)C(O)(c1ccc(NC(=S)NC(=O)c2ccc(Cl)cc2Cl)c(C)c1)C(F)(F)F (stereo unspecified) | 31 | i | i | 40 | i | 37
Nc1ccccc1-[n+]1c(-c2ccccc2)cc(-c2ccccc2)cc1-c1ccccc1 | i | i | i | i | i | i
COc1ccc(CC(=O)Nc2ccc(C#N)c(Cl)c2)cc1S(=O)(=O)N1CCOCC1 | i | i | i | i | i | i
CCC(C#N)(CC)P(=S)(c1ccccc1)c1ccccc1 | i | i | i | i | i | i
CNC(=O)OCCc1n(C)cc[n+]1C | i | i | i | i | i | i
CCN(CC)c1ccc(/C=C2\C(=O)NC(=S)N(c3ccc(OC)cc3OC)C2=O)o1 | i | 34 | i | i | i | i
CC(C)(C)c1nc(NCc2ccc3c(c2)OCO3)c2nnn(Cc3ccccc3Cl)c2n1 | i | i | i | i | 28.5 | i
COC(=O)C1=C(c2ccc(-c3ccccc3)c(F)c2)C[C@@H]2CC[C@H]1N2C(=O)N1CCCC1 | i | i | i | i | i | i
Cc1cc(OCC(=O)NC(Cc2ccc(Cl)cc2)C(=O)O)c2c3c(c(=O)oc2c1)CCC3 (stereo unspecified) | i | i | i | i | i | i
CCCCCCn1c(=O)c(C(=O)Nc2ncccc2C)c(O)c2ccccc21 | i | i | i | i | i | i
COc1ccccc1N1C(=O)NC(=O)C(CCc2ccncc2)(CCc2ccncc2)C1=O | i | i | 28 | i | i | i
CC(CC(C#N)(c1ccccc1)c1ccccc1)N(C)C (stereo unspecified) | 91 | i | i | i | i | 99
O=C(O)CCn1cc(C=C2C(=O)NC(=O)NC2=O)c(-c2cc3ccccc3oc2=O)n1 | i | i | i | i | i | i
C[C@]12CC[C@H](OS(=O)(=O)O)CC1=CC[C@@H]1[C@@H]2CC[C@]2(C)C(=O)CC[C@@H]12 | 71.4! | i | i | i | i | i
COC(=O)C(O)(c1ccc(NC(=S)NC(=O)c2ccc(Cl)cc2Cl)cc1)C(F)(F)F (stereo unspecified) | i | i | i | i | i | i
COc1ccc(-[n+]2c(-c3ccccc3)cc(-c3ccc(C)cc3)cc2-c2ccccc2)cc1 | 81.6 | i | i | i | i | 80.8
O=C(c1ccc(F)c([N+](=O)[O-])c1)N1CC2CC(C1)c1cccc(=O)n1C2 (stereo unspecified) | i | i | i | i | i | i
Cc1ccc(C(C)C)c(OCC#CCN2CCCC2)c1 | 32 | i | i | i | i | 44
O=C(Nc1cccnc1)c1c(O)c2c(n(Cc3ccccc3)c1=O)CCCC2 | i | i | i | i | i | i
Cc1ccc(-c2nc3ccccc3c(=O)n2-c2cccc(O)c2)cc1 | i | i | i | i | i | i
Brc1ccc(-[n+]2c(-c3ccccc3)cc(-c3ccccc3)cc2-c2ccccc2)cc1 | 40.3 | i | i | i | i | i
CCN(CC)c1ccc(/C=C2\C(=O)NC(=S)N(C)C2=O)o1 | i | 37 | i | i | i | i
CN(C)c1ccc(/C=C2\C(=O)NC(=O)N(Cc3ccc(F)cc3)C2=O)cc1 | i | i | i | i | i | i
O=C(CN1CCN(C(=O)COc2cccc(F)c2)CC1)Nc1ccc(Cl)c(C(F)(F)F)c1 | i | i | i | i | i | i
SMILES | CHRM4 antagonist | CHRM5 agonist | CHRM5 PAM | CHRM4 agonist | M4 PAM | M5 antag
ClC1C(Cl)C(Cl)C(Cl)C(Cl)C1Cl (stereo unspecified) | i | 84! | i | i | i | 35!
O=c1[nH]c(=S)n(CCC2=CCCCC2)c(O)c1C=NCCCn1ccnc1 | 28.5 | i | i | i | i | i
C[C@]12CCC(=O)C=C1CCC1C2CC[C@@]2(C)C1CC[C@]2(C)O (stereo partly specified) | i | i | i | i | i | i
COc1ccc(NS(=O)(=O)c2ccc(OCC(=O)N3CCN(C)CC3)cc2)cc1Cl | i | i | i | i | i | i
CCC(=NCc1ccco1)c1c(O)n(-c2ccc(OC)cc2)c(=O)[nH]c1=O | i | i | i | i | i | i
O=C1NC(=O)N(Cc2ccc(F)cc2)C(=O)/C1=C\c1ccoc1 | i | 25.1 | i | i | i | i
Cc1nc2ccccc2c(=O)n1-c1cccc(O)c1 | i | i | i | i | 17 | i
CC(C)=CCN1CC[C@@]2(C)c3cc(O)ccc3CC1C2C (stereo partly specified) | 34.1 | i | i | i | i | i
CCCOC(=O)c1ccc(-[n+]2c(-c3ccccc3)cc(-c3ccccc3)cc2-c2ccccc2)cc1 | 45.9 | i | i | i | i | 31.5
CC[N+]12CCC(CC1)C(=C(c1ccccc1)c1ccccc1)C2 | 96.9 | i | i | i | i | 99.3
CC(C)C[C@H]1COc2cc(N3CCN(C)CC3)ccc2S(=O)(=O)N1 | i | i | i | i | i | i
CC1(C)CSC(=NCc2ccccc2)N1 | i | 26.0 | i | 64.1 | i | i
Cc1cc(C)c2c(c1)-c1cc(C)nn1C(c1cccnc1)N2 (stereo unspecified) | i | i | i | i | i | i
CN1CCN(C(=O)COc2ccc(S(=O)(=O)NC3CCCCC3)cc2Cl)CC1 | i | i | 21 | i | i | i
CCC(=O)OC1CCC2C3CCC4CC(=O)C=CC4(C)C3CCC12C (stereo unspecified) | i | i | i | i | i | i
Cc1ccc(-c2cc(-c3ccc(C)cc3)[n+](-c3ccc(C(=O)O)cc3)c(-c3ccc(C)cc3)c2)cc1 | i | i | i | i | i | i
C[N+]12CCC(CC1)C(=C(c1ccccc1)c1ccccc1)C2 | 97.2 | i | i | i | i | 99.1
Cc1cc(C)nc(N2Cc3ccccc3C2=N)n1 | i | i | i | i | i | i
O=C(Nc1ccc(F)cc1)c1c(O)c2c(n(Cc3ccccc3)c1=O)CCCC2 | i | i | i | i | 21.0 | i
COc1cccc(CNC(=O)CCC(=O)N2C[C@H]3C[C@H](C2)c2cccc(=O)n2C3)c1OC | i | i | i | i | i | i
Cc1ccc(-c2cc(-c3ccccc3)cc(-c3ccccc3)[n+]2-c2ccc(C(=O)O)cc2)cc1 | i | i | i | i | 24.8 | i
CC(=O)OC(C)(C)/C=C/C(=O)[C@](C)(O)C1[C@H](O)C[C@@]2(C)C3CC=C4C(C[C@H](O)C(=O)C4(C)C)[C@]3(C)C(=O)C[C@]12C (stereo partly specified) | i | i | i | i | 23.7 | i

Screening results: PubChem, The Scripps Research Institute Molecular Screening Center
